Source: PubChem
APJ agonist – agonists of human apelin receptor APJ, primary screen, CHO-K1 cells, PathHunter beta-arrestin, luminescence. activation, % at 20 µM. 0.11% of 330,000 active. 0% DMSO wells, 100% apelin. P35414. AID 2520, 2010;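 active = activation more than six SD over the plate average, tested at 20 µM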
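Material: CHO-K1 APJ beta-arrestin complementation cell line; Input: cell density 1000 per well; Incubation: compound stimulation 90 min at 25 °C, detection 60 min; Signal: luminescence from split beta-galactosidase complementation, Galacton Star/Emerald II substrate; Controls: DMSO-only wells as negative, 10 nM Apelin-13 as positive control.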
HTR2A ag – mouse Htr2a agonists via beta-arrestin recruitment, primary screen, cell-based, luminescence; 5-hydroxytryptamine receptor 2A (Mus musculus), P35363; CHO-K1 mHTR2A beta-arrestin complementation; percent of 30 µM serotonin response; activation, % at 7.6 µM; 0.66% of 360,000 active;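 active = activation above a run cutoff, the mean activation of all tested compounds plus 3 SD, cut at about 14% in these data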
Target sequence (P35363 whole entry, looked up): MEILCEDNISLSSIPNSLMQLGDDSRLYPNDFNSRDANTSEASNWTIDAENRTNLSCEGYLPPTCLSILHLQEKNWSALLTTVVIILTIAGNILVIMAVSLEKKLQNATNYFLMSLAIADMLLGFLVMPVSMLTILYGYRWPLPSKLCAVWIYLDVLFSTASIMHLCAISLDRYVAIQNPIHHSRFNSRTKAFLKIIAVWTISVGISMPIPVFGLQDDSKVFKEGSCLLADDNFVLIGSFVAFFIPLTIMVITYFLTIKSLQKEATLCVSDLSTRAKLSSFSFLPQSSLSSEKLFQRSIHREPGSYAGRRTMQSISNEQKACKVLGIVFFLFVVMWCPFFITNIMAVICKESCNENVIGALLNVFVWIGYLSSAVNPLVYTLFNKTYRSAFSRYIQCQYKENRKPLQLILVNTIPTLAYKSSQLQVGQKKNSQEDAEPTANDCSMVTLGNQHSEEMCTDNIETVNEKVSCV
CXCR6 inh – CXCR6 receptor inhibitors, primary screen, cell-based, beta-arrestin, luminescence, CHO-K1 PathHunter, 1536-well. C-X-C chemokine receptor type 6 (Homo sapiens), O00574. inhibition, % at 20 µM. 0.36% of 360,000 active. AID 602244, 2012; in the data active = inhibition above about 34%, passing the limit was not always enough;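 also: antagonist mode with CXCL16 agonist at 10 nM final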
CCR6 antag – CCR6 receptor antagonists, primary screen, cell-based, CHO-K1, luminescence, beta-arrestin, uHTS; inhibition, % at 20 µM; 0.49% of 340,000 active; CHO-K1 CCR6 PathHunter beta-arrestin, CCL20-stimulated; AID 493098, 2011;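 active = compounds whose inhibition of the agonist-driven luminescence signal at 20 µM reaches about 50%, limit read from the data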;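 also: cells stimulated with CCL20 at 14 nM final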
EBI2 block – EBI2 receptor antagonists, beta-arrestin recruitment, primary screen, cell-based, luminescence, 7a,25-OHC stimulation, uHTS | inhibition, % at 5 µM | 7a,25-OHC stimulated | AID 651636, 2012 | 0.81% of 360,000 active; in the data active = inhibition above about 38%;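 also: enzyme fragment complementation signal reports receptor beta-arrestin coupling in cells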
APJ antagonist – antagonists of human apelin receptor APJ, primary screen, CHO-K1 cells, beta-arrestin complementation, luminescence; P35414; inhibition, % at 20 µM; 0.32% of 330,000 active;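 active = inhibition above about 40% at 20 µM, limit read from the data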;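 also: cells challenged with 10 nM apelin-13 agonist together with compound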
EBI2 conf – EBI2 antagonist hit retest, beta-arrestin, confirmation, cell-based, single concentration, luminescence, 7a,25-OHC stimulation | shares compounds with EBI2 block | 7a,25-OHC antagonism | inhibition, % at 5 µM | 29% of 2,400 active;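 active = inhibition of at least 50%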
EBI2 ag – EBI2 agonist activity of antagonist hits, confirmation, counter-screen for EBI2 antagonist project, cell-based, single concentration, agonist mode, luminescence; activation, % at 5 µM; 2,400 tested, under 10 active; EBI2-expressing cells, 60 min; 0% vehicle, 100% 7α,25-dihydroxycholesterol control; shares compounds with EBI2 block;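 active = activation of at least 50%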
bGal cs – E. coli beta-galactosidase enzyme inhibition, confirmation, counter-screen for EBI2 antagonist project, biochemical, luminescence, single concentration; shares compounds with EBI2 block; purified beta-galactosidase, luminescent Galacton Star, 15 min; inhibition, % at 5 µM; 1% of 2,400 active;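 active = replicate-average signal at least 3 plate SD below neutral wells, shown as high inhibition, flagging enzyme-inhibiting false positives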;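 also: higher means stronger loss of beta-gal luminescence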
Large screens that a line does not name were inactive (follow-up assays come after a bar, where shown). Hits are enriched below; roughly 2.1% of the tested compounds scored in any of these assays.

CCn1c(N2CCN(C(=O)/C=C/c3ccccc3)CC2)nc2ccccc21	EBI2 block 86.4 | EBI2 conf 56.2 | EBI2 ag inactive | bGal cs inactive
COc1cccc(-c2csc(N3CCN(C(=O)Nc4ccc(F)cc4)CC3)n2)c1	none
O=C(Cc1ccc(S(=O)(=O)N2CCOCC2)s1)Nc1ccccc1Br	none
CCOc1ccc(NC(=S)NNc2ccnc3cc(Cl)ccc23)cc1	none
CSc1ccc(C(=S)N2CCN(C(c3ccccc3)c3ccccc3)CC2)cc1	EBI2 block 83 | EBI2 conf inactive | EBI2 ag inactive | bGal cs inactive
CCOc1cc(/C=C\c2nc(O)c([N+](=O)[O-])c(=O)[nH]2)ccc1OC(C)CC (configuration not stated)	none
COC(=O)C1CC2=C(CCCC2=O)N(c2ccccc2)C1=O (configuration not stated)	none (no result: APJ agonist, APJ antagonist)
CCCNC(=O)c1cc2c(c(-c3cccc(-c4ccc(F)cc4)c3)n1)[C@H](CCO)N(S(=O)C(C)(C)C)C2 (some centres not stated)	EBI2 block 61 (no result: APJ agonist, CCR6 antag, APJ antagonist) | EBI2 conf inactive | EBI2 ag inactive | bGal cs inactive
COC(=O)c1ccc(-n2cc(-c3ccc(OC)cc3)[nH]c2=S)cc1	EBI2 block 74 (no result: APJ agonist, APJ antagonist) | EBI2 conf 60 | EBI2 ag inactive | bGal cs inactive
CCSc1ncc(Cl)c(C(=O)Nc2ccccc2)n1	none
Cc1ccccc1-n1c(=O)cc(N2CCCCCC2)[nH]c1=O	none
NC(=O)C1CCN(C(=O)c2cc3ccccn3n2)CC1	none
COc1ccc(C(c2nnnn2-c2ccc(OC)cc2)N2CCN(C/C=C/c3ccccc3)CC2)cc1 (configuration not stated)	EBI2 block 63 (no result: APJ agonist, CCR6 antag, APJ antagonist) | EBI2 conf inactive | EBI2 ag inactive | bGal cs inactive
Cc1cccc(Nc2nc(-c3c(C)nc4ccccn34)cs2)c1	EBI2 block 63 | EBI2 conf 54 | EBI2 ag inactive | bGal cs inactive
COc1cc(OC)cc(C(=O)NCC(=O)N2CCN(Cc3ccccc3)CC2)c1	none
Cc1cccc(-n2ccnc2SCC(=O)Nc2cc(C)on2)c1	none
S=c1[nH]c(-c2ccc(Br)cc2)cn1CCc1ccccc1	EBI2 block 57 | EBI2 conf inactive | EBI2 ag inactive | bGal cs inactive
COC(=O)C1=CN(C)C=C(C(=O)OC)C1c1ccsc1	none (no result: APJ agonist, APJ antagonist)
O=C1NC[C@H](Cc2ccccc2)N(CC2CCN(CCc3ccccc3)CC2)C1=O	none (no result: APJ agonist, APJ antagonist)
C#CCOCCOCCOCCNc1nc(N2CCN(C(=O)CCCCCCCCCCNC(=O)[C@@H](CCSC)n3cc(CCO)nn3)CC2)nc(N2CCN(C(=O)CCCCCCCCCCNC(=O)[C@H](CCCN=C(N)N)n3cc(C[C@@H](C)CC)nn3)CC2)n1	none
O=C(C[C@H]1C[C@H](C(=O)N2CCOCC2)[C@@]2(CCC3CCCC3)c3[nH]c4cc(-c5ccco5)ccc4c3CCN2C1=O)NCCN1CCOCC1	none (no result: APJ agonist, APJ antagonist)
CC1=C(C(=O)OCC2CCCO2)C(c2cccc(C(F)(F)F)c2)C2=C(CC(c3ccco3)CC2=O)N1 (configuration not stated)	EBI2 block 53 | EBI2 conf inactive | EBI2 ag inactive | bGal cs inactive
CCOC(=O)NC(=O)/C(C#N)=N/Nc1ccc(F)cc1	EBI2 block 78 | EBI2 conf inactive | EBI2 ag inactive | bGal cs inactive
